Data reported in ChEMBL document CHEMBL1641440, “Virtual screening based identification of novel small-molecule inhibitors targeted to the HIV-1 capsid” (Bioorg Med Chem, 2011).
The source made the active and inactive calls. The rule behind the calls is not given here.

Legend:
MT2 = test: Cytotoxicity against human MT2 cells after 4 days by XTT assay; format: cell-based; details: mt2, 96 h
In short: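 XTT assay run in parallel with the MT-2 antiviral assay, with medium in place of virus. Graded compound added to an equal volume of MT-2 cells (1 × 10^5 cells/mL), 37 °C for 4 days. Formazan read at 450 nm (reference 620 nm) 4 h after XTT addition; CC50 = concentration giving 50% cytotoxicity.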

[1] = tested on: Human immunodeficiency virus 1; test: Antiviral activity against HIV1 3B infected in human MT2 cells assessed as inhibition of viral p24 antigen production after 4 days by ELISA; format: functional, organism-based; details: Human immunodeficiency virus 1, 3B, MT2, 96 h
In short: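 MT-2 cells (1 × 10^4) infected with HIV-1 IIIB at 100 TCID50 (0.01 MOI) in RPMI 1640/10% FBS with graded inhibitor concentrations overnight; medium then replaced with fresh medium containing freshly prepared compound. On day 4 supernatant mixed 1:1 with 5% Triton X-100 and p24 measured by ELISA; IC50 = concentration giving 50% reduction in p24 production. Mean ± SD.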

[2] = tested on: Human immunodeficiency virus 1; test: Antiviral activity against primary HIV1 isolate RU570 infected in human PBMC assessed as inhibition of viral p24 antigen production after 7 days by ELISA; details: Human immunodeficiency virus 1, isolate RU570, 168 h
[3] = tested on: Human immunodeficiency virus 1; test: Antiviral activity against primary HIV1 isolate 92UG024 infected in human PBMC assessed as inhibition of viral p24 antigen production after 7 days by ELISA; details: Human immunodeficiency virus 1, isolate 92UG024, 168 h
[4] = Selectivity index, ratio of CC50 for human MT2 cells to IC50 for HIV1 3B infected in human MT2 cells; format: functional
In short: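 IC50: MT-2 cells infected with HIV-1 IIIB (100 TCID50, 0.01 MOI) overnight with graded compound, then medium refreshed with compound; day-4 p24 measured by ELISA. […] Ratio is CC50/IC50.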

[5] = tested on: Human immunodeficiency virus 1; test: Antiviral activity against HIV1 SF2 infected in human MT2 cells assessed as inhibition of viral p24 antigen production after 4 days by ELISA; format: functional, organism-based; details: Human immunodeficiency virus 1, SF2, MT2, 96 h
In short: (§1)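 MT-2 cells (1 × 10^4) were infected at 100 TCID50 (0.01 MOI) in RPMI 1640 with 10% FBS, with or without graded inhibitor concentrations, overnight. Medium was then replaced with fresh inhibitor-containing medium. On day 4, supernatant was mixed 1:1 with 5% Triton X-100 and p24 was measured by ELISA. IC50 is the concentration giving 50% reduction in p24.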

[6] = tested on: Human immunodeficiency virus 1; test: Antiviral activity against HIV1 89.6 infected in human PBMC assessed as inhibition of viral p24 antigen production after 4 days by ELISA; format: functional, organism-based; details: Human immunodeficiency virus 1, 89.6, 96 h
[7] = tested on: Human immunodeficiency virus 1; test: Antiviral activity against HIV1 MN infected in human MT2 cells assessed as inhibition of viral p24 antigen production after 4 days by ELISA; format: functional, organism-based; details: Human immunodeficiency virus 1, MN, MT2, 96 h; in short: as §1
[8] = tested on: Human immunodeficiency virus 1; test: Antiviral activity against HIV1 RF infected in human MT2 cells assessed as inhibition of viral p24 antigen production after 4 days by ELISA; format: functional, organism-based; details: Human immunodeficiency virus 1, RF, MT2, 96 h; in short: as §1
[9] = biological target: Structural capsid protein (Human immunodeficiency virus 1) (UniProt Q76129); test: Binding affinity to HIV1 capsid protein assessed as decrease in formation of mature-like particles after 30 mins by electron microscopy
In short: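 Purified CA at 50 μM in Na2HPO4 buffer pH 8.0, without RNA, was incubated with inhibitor at 0.5 to 5 molar equivalents for 30 min at 4 °C. It was then dialysed overnight at 4 °C in the same buffer plus 100 mM NaCl. Samples were spotted on poly-L-lysine-treated grids, negatively stained with uranyl acetate and imaged by EM at 80 kV for tube-shaped particles.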

[10] = tested on: Human immunodeficiency virus 1; test: Antiviral activity against HIV1 BaL infected in human PBMC assessed as inhibition of viral p24 antigen production after 4 days by ELISA; format: functional, organism-based; details: Human immunodeficiency virus 1, BaL, 96 h
[11] = tested on: Human immunodeficiency virus 1; test: Antiviral activity against protease-resistant HIV1 RF/L-323-12-3 infected in human MT2 cells assessed as inhibition of viral p24 antigen production after 4 days by ELISA; format: functional, organism-based; details: Human immunodeficiency virus 1, RF/L-323-12-3, MT2, 96 h; in short: as §1
[12] = tested on: Human immunodeficiency virus 1; test: Antiviral activity against primary HIV1 isolate 92US657 infected in human PBMC assessed as inhibition of viral p24 antigen production after 7 days by ELISA; details: Human immunodeficiency virus 1, isolate 92US657, 168 h
[13] = tested on: Human immunodeficiency virus 1; test: Antiviral activity against HIV1 3B infected in human MT2 cells assessed as inhibition of viral p24 antigen production at 5 uM after 4 days by ELISA; format: functional, organism-based
[14] = tested on: Human immunodeficiency virus 1; test: Antiviral activity against primary HIV1 isolate 94UG103 infected in human PBMC assessed as inhibition of viral p24 antigen production after 7 days by ELISA; details: Human immunodeficiency virus 1, isolate 94UG103, 168 h
[15] = tested on: Human immunodeficiency virus 1; test: Antiviral activity against primary HIV1 isolate 93BR020 infected in human PBMC assessed as inhibition of viral p24 antigen production after 7 days by ELISA; details: Human immunodeficiency virus 1, isolate 93BR020, 168 h
[16] = tested on: Human immunodeficiency virus 1; test: Antiviral activity against azidothymidine-resistant HIV1 SF2 infected in human MT2 cells assessed as inhibition of viral p24 antigen production after 4 days by ELISA; format: functional, organism-based; details: Human immunodeficiency virus 1, MT2, 96 h; in short: as §1
[17] = tested on: Human immunodeficiency virus 1; test: Antiviral activity against primary HIV1 isolate 93IN101 infected in human PBMC assessed as inhibition of viral p24 antigen production after 7 days by ELISA; details: Human immunodeficiency virus 1, isolate 93IN101, 168 h
[18] = tested on: Human immunodeficiency virus 1; test: Antiviral activity against primary HIV1 isolate BCF02 infected in human PBMC assessed as inhibition of viral p24 antigen production after 7 days by ELISA; details: Human immunodeficiency virus 1, isolate BCF02, 168 h
[19] = tested on: Human immunodeficiency virus 1; details: 3B, MT2, 1 ug/mL

Chain of Structural capsid protein (Human immunodeficiency virus 1) (Q76129 as listed by the source): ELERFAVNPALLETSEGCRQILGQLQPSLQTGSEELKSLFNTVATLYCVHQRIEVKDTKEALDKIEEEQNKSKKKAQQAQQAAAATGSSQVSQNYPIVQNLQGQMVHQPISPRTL

SMILES | CC50 (MT2) | IC50 [1] | also measured
Cc1ccc2[nH]c(=O)c(CN(Cc3ccccc3)C(=O)c3ccco3)cc2c1 | > 67.1 µM | 3.09 µM | –
Cc1ccc2[nH]c(=O)c(CN(Cc3cccs3)C(=O)c3ccccc3)cc2c1 | – | > 12.9 µM | –
Cc1cccc2cc(CN(Cc3ccco3)C(=O)c3ccccc3F)c(=O)[nH]c12 | > 64 µM | 7.25 µM | –
Cc1ccc2[nH]c(=O)c(CN(Cc3ccco3)C(=O)c3ccccc3)cc2c1 | > 67.1 µM | 9.28 µM | –
Cc1cccc2cc(CN(Cc3ccco3)C(=O)c3ccccc3)c(=O)[nH]c12 | > 67.1 µM | 4.02 µM | –
Cc1ccc2[nH]c(=O)c(CN(Cc3ccco3)C(=O)c3ccc(Cl)cc3)cc2c1 | – | 1.06 µM | IC50 [2]: 2.84 µM; IC50 [3]: 2.57 µM; Selectivity Index [4]: >60; IC50 [5]: 2.43 µM; IC50 [6]: 6.17 µM; IC50 [7]: 2.88 µM; IC50 [8]: 1.64 µM; inhibition [9]: Dose-dependent effect; IC50 [10]: 4.22 µM; IC50 [11]: 1.18 µM; IC50 [12]: 5.46 µM; inhibition [13]: Active; IC50 [14]: 3.93 µM; IC50 [15]: 4.18 µM; IC50 [16]: 5.77 µM; IC50 [17]: 2.7 µM; IC50 [18]: 6.07 µM
Cc1ccc2[nH]c(=O)c(CN(Cc3ccco3)C(=O)c3ccc(C#N)cc3)cc2c1 | – | > 25.2 µM | –
Cc1ccc2[nH]c(=O)c(CN(Cc3ccco3)C(=O)c3ccc(Cl)c(Cl)c3)cc2c1 | 70.7 µM | 9.2 µM | –
Cc1ccc2[nH]c(=O)c(CN(Cc3ccco3)C(=O)CN3CCN(C)CC3)cc2c1 | – | > 24.5 µM | –
c1cc(CN2CCCNCCNCCCNCC2)ccc1CN1CCCNCCNCCCNCC1 | – | – | inhibition [19]: Active
CCOc1ccc(C(=O)N(Cc2cccs2)Cc2cc3cc(C)ccc3[nH]c2=O)cc1 | 12.7 µM | 5 µM | –
Cc1ccc2[nH]c(=O)c(CN(Cc3ccco3)C(=O)c3ccc(N(C)C)cc3)cc2c1 | – | > 24.1 µM | –
COc1ccc2nc(O)c(CN(Cc3ccco3)C(=O)c3ccccc3)cc2c1 | – | > 25.7 µM | –
Cc1ccc2cc(CN(Cc3ccco3)C(=O)c3ccccc3)c(=O)[nH]c2c1 | – | > 16.8 µM | –
COc1ccc2[nH]c(=O)c(CN(Cc3cccs3)C(=O)C3CCCCC3)cc2c1 | > 48 µM | 6.1 µM | –
COc1ccc2[nH]c(=O)c(CN(Cc3cccs3)C(=O)c3cccc(C)c3)cc2c1 | 25 µM | 7.9 µM | –
Cc1ccc(CN(Cc2cc3cc(C)ccc3[nH]c2=O)C(=O)c2ccco2)cc1 | > 19.8 µM | 6.4 µM | –
Cc1ccc2[nH]c(=O)c(CN(CC3CCCO3)C(=O)c3ccc(Cl)cc3)cc2c1 (stereo not given) | – | > 38.9 µM | –
Cc1ccc2cc(CN(Cc3ccco3)C(=O)c3cccc(F)c3)c(=O)[nH]c2c1 | > 51.2 µM | 12.4 µM | –
Cc1ccc2[nH]c(=O)c(CN(Cc3ccco3)C(=O)C(F)(F)F)cc2c1 | – | > 27.5 µM | –
Cc1ccc2[nH]c(=O)c(CN(Cc3cccs3)C(=O)c3cccs3)cc2c1 | > 64 µM | 11.8 µM | –
Cc1ccc2[nH]c(=O)c(CN(Cc3ccco3)C(=O)c3ccc(F)c(Cl)c3)cc2c1 | > 23.5 µM | 8.2 µM | –
COc1ccc(C(=O)N(Cc2ccco2)Cc2cc3cc(C)ccc3[nH]c2=O)cn1 | – | > 24.8 µM | –
Cc1ccc2[nH]c(=O)c(CN(Cc3ccco3)C(=O)c3ccc(Br)cc3)cc2c1 | > 55.4 µM | 2.16 µM | –

SMILES | CC50 (MT2) | IC50 [1] | also measured
Cc1ccc2[nH]c(=O)c(CN(Cc3ccco3)C(=O)c3ccc(Cl)c(O)c3)cc2c1 | – | > 23.6 µM | –
Cc1cc(=O)n2c3ccccc3n(C[C@H](O)CN3CCOCC3)c2c1C#N | > 34.1 µM | 30 µM | –
Cc1cccc2cc(CN(Cc3ccco3)C(=O)c3cccs3)c(O)nc12 | > 66.1 µM | > 16.5 µM | –
Cc1ccc2[nH]c(=O)c(CN(Cc3ccco3)C(=O)c3cccnc3)cc2c1 | – | > 16.7 µM | –
Cc1ccc2cc(CN(Cc3ccco3)C(=O)c3ccc(C(C)(C)C)cc3)c(=O)[nH]c2c1 | – | > 14.6 µM | –
CCc1ccc2[nH]c(=O)c(CN(Cc3ccco3)C(=O)c3ccccc3)cc2c1 | – | > 13.9 µM | –
Cc1ccc(C(=O)N(Cc2ccco2)Cc2cc3cccc(C)c3[nH]c2=O)cc1 | 9.2 µM | 2.67 µM | –
Cc1ccc2[nH]c(=O)c(CN(Cc3ccco3)C(=O)c3cc(Cl)c(O)c(Cl)c3)cc2c1 | – | > 21.9 µM | –
Cc1ccc2[nH]c(=O)c(CN(Cc3ccc(Cl)cc3)C(=O)c3cn4cccc(C)c4n3)cc2c1 | 44.5 µM | 9.27 µM | –
COc1ccc2[nH]c(=O)c(CN(Cc3ccco3)C(=O)c3ccc(Br)cc3)cc2c1 | – | > 13 µM | –
Cc1ccc2[nH]c(=O)c(CN(Cc3ccc4c(c3)OCO4)C(=O)c3ccccc3)cc2c1 | > 117 µM | 5.8 µM | –
Cc1ccc2[nH]c(=O)c(CN(Cc3ccco3)C(=O)c3ccc(F)c(F)c3)cc2c1 | > 24.5 µM | 4.7 µM | –
COc1ccc2[nH]c(=O)c(CN(Cc3ccco3)C(=O)c3ccc(C)cc3)cc2c1 | > 31 µM | 7.87 µM | –
Cc1ccc2[nH]c(=O)c(CN(Cc3ccco3)C(=O)c3cnn(C)c3)cc2c1 | – | > 26.6 µM | –
Cc1ccc2[nH]c(=O)c(CN(Cc3cccs3)C(=O)C3CCCCC3)cc2c1 | > 63.4 µM | 11.7 µM | –
Cc1ccc(C(=O)N(Cc2ccco2)Cc2cc3ccc(C)cc3[nH]c2=O)cc1 | – | > 16.2 µM | –
Cc1ccc2[nH]c(=O)c(CN(Cc3ccco3)C(=O)c3ccc(O)c(Cl)c3)cc2c1 | – | > 23.6 µM | –
Cc1ccc2[nH]c(=O)c(CN(Cc3ccco3)C(=O)c3ccc(Cl)c(N4CCCCC4)c3)cc2c1 | > 20.4 µM | 7.1 µM | –
Cc1ccccc1C(=O)N(Cc1ccco1)Cc1cc2cccc(C)c2[nH]c1=O | > 64.7 µM | 4.23 µM | –
Cc1ccc2[nH]c(=O)c(CN(Cc3ccco3)C(=O)c3ccc(F)cc3)cc2c1 | – | > 25.6 µM | –
Cc1ccc2[nH]c(=O)c(CN(Cc3ccco3)C(=O)c3ccc(S(N)(=O)=O)cc3)cc2c1 | – | > 22.1 µM | –
COc1ccc(C(=O)N(Cc2ccco2)Cc2cc3ccc(C)cc3[nH]c2=O)cc1 | – | > 15 µM | –
Cc1cccc2cc(CN(Cc3ccccc3)C(=O)c3cccc(Cl)c3)c(=O)[nH]c12 | > 60 µM | 3.59 µM | –
CCc1ccc2[nH]c(=O)c(CN(Cc3ccco3)C(=O)c3cccs3)cc2c1 | > 127 µM | 12.3 µM | –
